Experiments:
Plasmodium falciparum = test: Antiplasmodial activity against ring stage Plasmodium falciparum W2 infected in human red blood cells after 48 hrs by flow cytometry; format: functional, organism-based; details: W2, 48 h
[1] = Inhibition of Plasmodium falciparum falcipain-2 using Z-Leu-Arg-AMC as substrate after 10 mins by spectrofluorimetry
How it was run: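 Enzyme at 1 nM in 100 mM sodium acetate pH 6.0, 5 mM DTT, 0.75% DMSO, 25 °C; preincubated 10 min with serial 1:5 compound dilutions (50 µM down to 0.65 nM), then 25 µM Z-Leu-Arg-AMC added; fluorescence read immediately. IC50 from percent inhibition versus no-inhibitor controls.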

Papain = target: T1, Papain (Carica papaya, UniProt P00784); test: Inhibition of papaya papain using Z-Leu-Leu-Arg-AMC as substrate after 30 mins by spectrofluorometry
T1 sequence (P00784 whole entry): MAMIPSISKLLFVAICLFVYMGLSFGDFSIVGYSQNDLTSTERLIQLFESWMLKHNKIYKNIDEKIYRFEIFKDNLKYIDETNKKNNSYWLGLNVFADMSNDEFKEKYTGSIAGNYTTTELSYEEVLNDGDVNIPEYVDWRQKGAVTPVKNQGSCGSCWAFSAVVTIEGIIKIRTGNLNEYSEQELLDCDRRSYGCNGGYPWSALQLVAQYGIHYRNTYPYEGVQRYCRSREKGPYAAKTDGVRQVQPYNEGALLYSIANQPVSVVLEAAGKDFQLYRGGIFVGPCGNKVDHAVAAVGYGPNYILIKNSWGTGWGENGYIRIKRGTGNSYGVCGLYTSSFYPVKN
How it was run: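 Papain activated in buffer at 5 µg/mL, 10 mM PBS pH 7.4 with 5 mM DTT, 37 °C, inhibitor serial dilutions in DMSO; 30 µM Z-Leu-Leu-Arg-AMC started the reaction (Km 0.4 µM, saturating). Fluorescence (ex 355/em 460 nm) monitored 30 min; E64 positive control; IC50 by non-linear regression of log concentration versus % activity; triplicate.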

| SMILES | IC50 (Plasmodium falciparum) [µM] | IC50 [1] [µM] | IC50 (Papain) [µM] |
| --- | --- | --- | --- |
| CC(C)C[C@H](NC(=O)OC(C)(C)C)C(=O)NNC(=O)/C=C/S(C)(=O)=O | 34.2 |  |  |
| CC(C)C[C@H](NC(=O)OC(C)(C)C)C(=O)NNC(=O)/C=C/S(=O)(=O)c1ccccc1 | 33.5 |  |  |
| CC(C)C[C@H](NC(=O)OC(C)(C)C)C(=O)NN(Cc1ccccc1)C(=O)/C=C/S(C)(=O)=O | 21.6 | > 50 |  |
| CC(C)C[C@H](NC(=O)OC(C)(C)C)C(=O)NN(Cc1ccccc1)C(=O)/C=C/S(=O)(=O)c1ccccc1 | > 50 | > 50 |  |
| CC(C)C[C@H](NC(=O)OC(C)(C)C)C(=O)NN(CCc1ccccc1)C(=O)/C=C/S(C)(=O)=O | 46.6 | > 50 |  |
| CC(C)C[C@H](NC(=O)OC(C)(C)C)C(=O)NN(CCc1ccccc1)C(=O)/C=C/S(=O)(=O)c1ccccc1 | 15.4 | > 50 |  |
| CC(C)C[C@H](NC(=O)OCc1ccccc1)C(=O)NN(CCc1ccccc1)C(=O)/C=C/S(=O)(=O)c1ccccc1 | > 10 |  | > 50 |
| O=C(CNC(=O)OCc1ccccc1)NN(CCc1ccccc1)C(=O)/C=C/S(=O)(=O)c1ccccc1 | > 10 |  | > 50 |
| O=C(N[C@@H](Cc1ccccc1)C(=O)NN(CCc1ccccc1)C(=O)/C=C/S(=O)(=O)c1ccccc1)OCc1ccccc1 | 9 |  | > 50 |
| CC(C)C[C@H](NC(=O)N1CCOCC1)C(=O)NNC(=O)/C=C/S(=O)(=O)c1ccccc1 | > 10 |  | > 50 |
| CC(C)C[C@H](NC(=O)N1CCOCC1)C(=O)NN(CCc1ccccc1)C(=O)/C=C/S(=O)(=O)c1ccccc1 | 3.4 |  | > 50 |
| COc1c(N[C@@H](CC(C)C)C(=O)NNC(=O)/C=C/S(C)(=O)=O)c(=O)c1=O | 2.3 | > 50 |  |
| COc1c(N[C@@H](CC(C)C)C(=O)NNC(=O)/C=C/S(=O)(=O)c2ccccc2)c(=O)c1=O | 3.5 | > 50 |  |
| CCCCOc1c(N[C@@H](CC(C)C)C(=O)NNC(=O)/C=C/S(=O)(=O)c2ccccc2)c(=O)c1=O | 2.6 | > 50 |  |
| COc1c(N[C@@H](CC(C)C)C(=O)NN(Cc2ccccc2)C(=O)/C=C/S(C)(=O)=O)c(=O)c1=O | > 10 | > 50 |  |
| COc1c(N[C@@H](CC(C)C)C(=O)NN(Cc2ccccc2)C(=O)/C=C/S(=O)(=O)c2ccccc2)c(=O)c1=O | 0.95 | > 50 |  |
| CCCCOc1c(N[C@@H](CC(C)C)C(=O)NN(Cc2ccccc2)C(=O)/C=C/S(=O)(=O)c2ccccc2)c(=O)c1=O | 1.2 | > 50 |  |
| COc1c(N[C@@H](CC(C)C)C(=O)NN(CCc2ccccc2)C(=O)/C=C/S(C)(=O)=O)c(=O)c1=O | 2.5 | > 50 |  |
| COc1c(N[C@@H](CC(C)C)C(=O)NN(CCc2ccccc2)C(=O)/C=C/S(=O)(=O)c2ccccc2)c(=O)c1=O | > 10 | > 50 |  |
| CCCCOc1c(N[C@@H](CC(C)C)C(=O)NN(CCc2ccccc2)C(=O)/C=C/S(=O)(=O)c2ccccc2)c(=O)c1=O | 4.5 | > 50 |  |
| CC(C)C[C@H](NC(=O)[C@H]1O[C@@H]1C(=O)O)C(=O)NCCCCN=C(N)N [E-64] |  | 0.11 | 0.002 |

Reference: ChEMBL document CHEMBL1926620, “Aza vinyl sulfones: synthesis and evaluation as antiplasmodial agents” (Bioorg Med Chem, 2011)
